From ChEMBL document CHEMBL4184168, “Anticancer activities of emetine prodrugs that are proteolytically activated by the prostate specific antigen (PSA) and evaluation of in vivo toxicity of emetine derivatives” (Bioorg Med Chem, 2017)
Calls of active or inactive are those of the source. No cut-off for these calls is given here. *1 amine or outer side, *2 acyl side, *3 side chain or, on linkers, in order; H or OH if unused. Where a SMILES comes first, the peptide text is derived from it. [ ]: non-standard residue; d: D form. The star is where a group is joined. Emetine(N2') = CC[C@H]1CN2CCc3cc(OC)c(OC)cc3[C@@H]2C[C@@H]1C[C@@H]1c2cc(OC)c(OC)cc2CCN1*; PABC = O=C(OCc1ccc(N[*:1])cc1)[*:2]

Key:
[1] = test system: LNCaP; experiment: Antiproliferative activity against human LNCAP cells expressing PSA after 3 days by MTT assay; type: functional, cell-based; details: for IC50: 72 h
Outline: (§1)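 LNCaP seeded at 5 × 10^3 cells/well; PC3, CWR22Rv1 and MDA-MB-231 at 2.5 × 10^3. The first three were grown in RPMI and MDA-MB-231 in DMEM, each with 10% FBS. After 24 h attachment, cells got final 10, 50, 100, 1000 or 10,000 nM (0.1% DMSO) in eight replicates. Viable cells by MTT on day 0, 3 and 5, A570 corrected at 650 nm. Experiments run at least twice.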

[2] = test system: PC-3; experiment: Antiproliferative activity against human PC3 cells after 3 days by MTT assay; type: functional, cell-based; details: for IC50: PC-3, 72 h; outline: as §1
[3] = target: T1, Prostate-specific antigen (Homo sapiens, UniProt P07288); experiment: Prodrug activation assessed as human PSA mediated 4-((S)-2-((S)-2-Amino-3-hydroxypropanamido)-4-methylpentanamido)benzyl(R)-1-(((2R,3R,11bS)-3-ethyl-9,10-dimethoxy-1,3,4,6,7,11b-hexahydro-2H-pyrido[2,1-a]isoquinolin-2-yl)methyl)-6,7-dimethoxy-3,4-dihydroisoquinoline-2(1H)-carboxylate formation by HPLC-MS analysis; details: TDE = time-dependent effect
T1 sequence (P07288 whole entry): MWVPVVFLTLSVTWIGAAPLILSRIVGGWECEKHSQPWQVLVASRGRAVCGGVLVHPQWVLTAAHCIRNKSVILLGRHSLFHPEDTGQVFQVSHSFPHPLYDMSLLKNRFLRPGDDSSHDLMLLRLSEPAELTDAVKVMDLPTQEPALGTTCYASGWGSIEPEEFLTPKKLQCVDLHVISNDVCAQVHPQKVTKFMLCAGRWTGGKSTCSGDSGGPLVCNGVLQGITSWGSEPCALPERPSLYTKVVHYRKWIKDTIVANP
Outline: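 10 mM DMSO stock diluted to 200 μM final in PSA buffer (50 mM Tris·HCl, 100 mM NaCl, pH 7.4) with purified PSA at 20 μg/mL final and 2% DMSO. Shaken at 37 °C. Aliquots taken at time points, quenched with cold acetonitrile, held on ice, centrifuged, then analysed by reversed-phase C18 HPLC (215/285 nm) and mass spectrometry.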

[4] = target: T1, Prostate-specific antigen; experiment: Prodrug activation in human plasma assessed as human PSA mediated 4-((S)-2-((S)-2-Amino-3-hydroxypropanamido)-4-methylpentanamido)benzyl(R)-1-(((2R,3R,11bS)-3-ethyl-9,10-dimethoxy-1,3,4,6,7,11b-hexahydro-2H-pyrido[2,1-a]isoquinolin-2-yl)methyl)-6,7-dimethoxy-3,4-dihydroisoquinoline-2(1H)-carboxylate formation at 200 uM after 48 hrs by HPLC-MS analysis
[5] = target: T1, Prostate-specific antigen; experiment: Prodrug activation in human plasma assessed as human PSA mediated emetine formation at 200 uM after 48 hrs by HPLC-MS analysis
[6] = test system: CWR22R; experiment: Antiproliferative activity against human CWR22Rv1 cells expressing PSA after 3 days by MTT assay; type: functional, cell-based; outline: as §1
[7] = Toxicity in iv dosed Balb/C mouse; type: organism-based; details: in vivo
Outline: (§2)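 Male Balb/c mice, eight weeks old, about 25 g. Single IV bolus of 200 μL, doses ranging from 8 to 100 mg/kg, in 1% DMSO/saline or 10% cremophor/saline; vehicle-only controls. Each dose tested in triplicate. Mice watched for convulsions, death and behaviour after injection to set the maximum tolerated dose.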

[8] = test system: Mus musculus; experiment: Toxicity in Balb/C mouse assessed as convulsion at >25 mg/kg, iv after 1 min; type: organism-based; details: in vivo; outline: as §2
[9] = Prodrug activation assessed as emetine formation at […] in presence of 10% FBS after 5 days by HPLC-MS analysis; details: cattle, 120 h
Outline: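 No enzyme added. 10 mM DMSO stock diluted to 200 μM final (2% DMSO) in PBS, 10% FBS in PBS, or conditioned RPMI (supernatant of LNCaP culture grown to about 95% confluency). Shaken at 37 °C, quenched with cold acetonitrile, centrifuged, supernatant analysed by reversed-phase C18 HPLC (215/285 nm) and ESI-MS.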

[10] = test system: Mus musculus; experiment: Toxicity in Balb/C mouse assessed as change in behavior at >100 mg/kg, iv; type: organism-based; details: in vivo; outline: as §2
[11] = test system: Mus musculus; experiment: Toxicity in Balb/C mouse assessed as mortality at >100 mg/kg, iv; type: organism-based; details: in vivo; outline: as §2
[12] = test system: Mus musculus; experiment: Toxicity in Balb/C mouse at >100 mg/kg, iv; type: organism-based; details: in vivo; outline: as §2
[13] = test system: Mus musculus; experiment: Toxicity in Balb/C mouse assessed as convulsion at >25 mg/kg, iv up to 1 min; type: organism-based; details: in vivo; outline: as §2
[14] = test system: Mus musculus; experiment: Toxicity in Balb/C mouse assessed as death at >25 mg/kg, iv up to 1 min; type: organism-based; details: in vivo; outline: as §2
[15] = test system: LNCaP; experiment: Antiproliferative activity against human LNCAP cells expressing PSA at 10000 nM after 3 days by MTT assay; type: functional, cell-based; outline: as §1
[16] = test system: PC-3; experiment: Antiproliferative activity against human PC3 cells at 10000 nM after 3 days by MTT assay; type: functional, cell-based; outline: as §1
[17] = Stability in PBS buffer assessed as parent compound remaining at […] after 72 hrs by HPLC-MS analysis; type: physicochemical; details: read-out: Stability
[18] = target: T2, Prostate-specific antigen (PSA) (Homo sapiens, UniProt P07288); experiment: Stability in PBS buffer assessed as human PSA mediated compound metabolism by measuring parent compound remaining at […] after 72 hrs by HPLC-MS analysis; type: ADME; details: read-out: Stability
T2 sequence (P07288 whole entry): T1 sequence (P07288 whole entry)

[19] = Stability assessed as parent compound remaining at […] in presence of 10% FBS after 72 hrs by HPLC-MS analysis; type: physicochemical; details: cattle, read-out: Stability
[20] = Stability in conditioned media assessed as parent compound remaining at […] after 72 hrs by HPLC-MS analysis; type: physicochemical; details: read-out: Stability
[21] = test system: Mus musculus; experiment: Toxicity in Balb/C mouse at >50 mg/kg, iv; type: organism-based; details: in vivo; outline: as §2
[22] = test system: Mus musculus; experiment: Toxicity in Balb/C mouse assessed death at >32 mg/kg, iv; type: organism-based; details: in vivo

## CC[C@H]1CN2CCc3cc(OC)c(OC)cc3[C@@H]2C[C@@H]1C[C@@H]1c2cc(OC)c(OC)cc2CCN1C(=O)OCc1ccc(NC(=O)[C@H](CC(C)C)NC(=O)[C@H](CO)NC(=O)[C@H](CCC(N)=O)NC(=O)[C@H](CC(C)C)NC(=O)[C@H](CCCCN)NC(=O)[C@H](CO)NC(=O)[C@H](CO)NC(=O)[C@H](Cc2cnc[nH]2)NC(C)=O)cc1 (Ac-HSSKLQSL[PABC]-{Emetine(N2')})
[1]
  Activity: Dose-dependent effect
  IC50: 59 nM
[2]
  Activity: Dose-dependent effect
  IC50: 538 nM
[3]
  Drug metabolism: Tde
[4]
  Drug metabolism: Metabolite_Notdetected
[5]
  Drug metabolism: Metabolite_Notdetected
[6]
  Activity: Dose-dependent effect
[6]; 22Rv1, 72 h
  IC50: 75.8 nM
[7]
  MTD: 25 mg/kg
[8]
  Activity: Toxic
[9]
  Drug metabolism: Metabolite_Notdetected

## CC[C@H]1CN2CCc3cc(OC)c(OC)cc3[C@@H]2C[C@@H]1C[C@@H]1c2cc(OC)c(OC)cc2CCN1C(=S)[S-].[Na+]
[7]
  MTD: > 100 mg/kg
[10]
  Activity: Non-Toxic
[11]
  Activity: Non-Toxic

## CC[C@H]1CN2CCc3cc(OC)c(OC)cc3[C@@H]2C[C@@H]1C[C@@H]1c2cc(OC)c(OC)cc2CCN1C(=S)Nc1ccccc1
[7]
  MTD: > 100 mg/kg
[10]
  Activity: Non-Toxic
[11]
  Activity: Non-Toxic
[12]
  Activity: Non-Toxic

## CC[C@H]1CN2CCc3cc(OC)c(OC)cc3[C@@H]2C[C@@H]1C[C@@H]1c2cc(OC)c(OC)cc2CCN1C(=O)OCc1ccc(NC(=O)[C@@H]2CCCN2C(=O)[C@H](C)NC(=O)[C@@H]2CCCN2C(=O)CNC(=O)[C@H](C)NC(=O)[C@@H]2CCCN2C(=O)CNC(=O)[C@H](CO)NC(=O)[C@H](C)NC(C)=O)cc1 (Ac-ASGPAGPAP[PABC]-{Emetine(N2')})
[7]
  MTD: 25 mg/kg
[13]
  Activity: Toxic
[14]
  Activity: Toxic

## CC[C@H]1CN2CCc3cc(OC)c(OC)cc3[C@@H]2C[C@@H]1C[C@@H]1c2cc(OC)c(OC)cc2CCN1C(=O)/C=C(/C)C(=O)O
[7]
  MTD: > 100 mg/kg
[10]
  Activity: Non-Toxic
[11]
  Activity: Non-Toxic

## CC[C@@H]1C[C@@H](C[C@@H]2c3cc(OC)c(OC)cc3CCN2C(=O)OCc2ccc(NC(=O)[C@H](CC(C)C)NC(=O)[C@H](CO)NC(C)=O)cc2)[C@H]2c3cc(OC)c(OC)cc3CCN2C1
[15]
  Activity: Active
[16]
  Activity: Active

## CC[C@H]1CN2CCc3cc(OC)c(OC)cc3[C@@H]2C[C@@H]1C[C@@H]1c2cc(OC)c(OC)cc2CCN1C(=O)OCc1ccc(NC(=O)[C@H](CC(C)C)NC(=O)[C@@H](N)CO)cc1
[1]
  IC50: 100 nM
[2]
  IC50: 100 nM
[17]
  remaining at 72 h: 100%
[18]
  remaining at 72 h: 100%
[19]
  remaining at 72 h: 100%
[20]
  remaining at 72 h: 100%
[7]
  MTD: 50 mg/kg
[21]
  Activity: Toxic

## CC[C@H]1CN2CCc3cc(OC)c(OC)cc3[C@@H]2C[C@@H]1C[C@@H]1c2cc(OC)c(OC)cc2CCN1C(=O)OCc1ccc(NC(=O)[C@@H]2CCCN2C(=O)[C@H](C)N)cc1
[7]
  MTD: 32 mg/kg
[22]
  Activity: Toxic
